# Measurements: ChEMBL document CHEMBL1133563, “Development of new hydroxamate matrix metalloproteinase inhibitors derived from functionalized 4-aminoprolines” (J Med Chem, 2000)
# Columns and labels:
# [1] = Mean (%CV) PK parameters for Vdss(mL/kg).; format: ADME, organism-based; details: rat, in vivo; read-out: Vdss
# Procedure, shortened: (§1)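 Single-compound study in male Sprague-Dawley rats, dosed intravenously and orally in a parallel-group design. Parameters were derived from mean plasma concentration-time profiles.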
# [2] = Mean (%CV) PK parameters for CL(mL/min/kg).; format: ADME, organism-based; details: rat, in vivo; procedure, shortened: as §1
# [3] = Pharmacokinetic half time was determined intravenously in rats.; format: ADME, organism-based; details: rat, in vivo, iv; procedure, shortened: as §1
# [4] = Oral bioavailability measured by the ratio of […] area under concentration.; format: ADME, organism-based; details: rat, in vivo; procedure, shortened: as §1
# [5] = Compound demonstarted an oral bioavailability of […]% with the half-life time as given in rats.; format: ADME, organism-based; details: rat, in vivo
# Stromelysin-1 [6] = target: T1, Stromelysin-1 (Homo sapiens, UniProt P08254); assay: In vitro inhibitory activity against matrix metalloprotease -3 (stromelysin)
# T1 sequence (P08254 whole entry): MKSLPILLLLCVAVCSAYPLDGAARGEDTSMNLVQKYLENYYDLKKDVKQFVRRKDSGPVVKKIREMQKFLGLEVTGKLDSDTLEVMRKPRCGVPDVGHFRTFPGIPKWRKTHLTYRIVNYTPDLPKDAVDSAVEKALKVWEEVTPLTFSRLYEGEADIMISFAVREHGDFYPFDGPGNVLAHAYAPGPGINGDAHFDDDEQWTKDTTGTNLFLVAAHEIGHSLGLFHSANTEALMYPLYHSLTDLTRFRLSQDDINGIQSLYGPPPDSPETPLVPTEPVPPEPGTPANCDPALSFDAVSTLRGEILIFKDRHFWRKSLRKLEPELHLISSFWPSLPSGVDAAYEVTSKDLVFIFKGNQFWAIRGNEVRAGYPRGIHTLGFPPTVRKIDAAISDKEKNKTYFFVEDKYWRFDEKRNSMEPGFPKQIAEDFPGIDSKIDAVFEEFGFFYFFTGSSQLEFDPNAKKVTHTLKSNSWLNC
# Matrilysin = target: T2, Matrilysin (Homo sapiens, UniProt P09237); assay: In vitro inhibitory activity against matrix metalloprotease-7 (matrilysin, MMP-7)
# T2 sequence (P09237 whole entry): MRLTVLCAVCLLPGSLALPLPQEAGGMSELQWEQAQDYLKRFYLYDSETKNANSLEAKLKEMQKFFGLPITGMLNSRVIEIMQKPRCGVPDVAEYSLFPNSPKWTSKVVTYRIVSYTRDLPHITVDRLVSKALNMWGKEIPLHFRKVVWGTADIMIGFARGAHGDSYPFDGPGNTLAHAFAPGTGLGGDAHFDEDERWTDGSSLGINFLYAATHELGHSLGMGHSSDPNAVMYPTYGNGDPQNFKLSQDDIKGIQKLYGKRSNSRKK
# Procedure, shortened: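 Human recombinant truncated enzymes, final MMP-1 8 nM, MMP-3 16 nM, MMP-7 2 nM. Quenched-fluorescence assay with Mca-Pro-Leu-Gly-Leu-Dpa-Ala-Arg-NH₂ (4 µM) in 50 mM Tris pH 7.5, 0.2 M NaCl, 5 mM CaCl₂, 0.02% Brij-35 at 25 °C. Fluorescence (ex 328/em 393 nm) read kinetically for 30 min.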
# Interstitial collagenase = target: T3, Interstitial collagenase (Homo sapiens, UniProt P03956); assay: In vitro inhibitory activity against matrix metalloprotease -1 (collagenase-1)
# T3 sequence (P03956 whole entry): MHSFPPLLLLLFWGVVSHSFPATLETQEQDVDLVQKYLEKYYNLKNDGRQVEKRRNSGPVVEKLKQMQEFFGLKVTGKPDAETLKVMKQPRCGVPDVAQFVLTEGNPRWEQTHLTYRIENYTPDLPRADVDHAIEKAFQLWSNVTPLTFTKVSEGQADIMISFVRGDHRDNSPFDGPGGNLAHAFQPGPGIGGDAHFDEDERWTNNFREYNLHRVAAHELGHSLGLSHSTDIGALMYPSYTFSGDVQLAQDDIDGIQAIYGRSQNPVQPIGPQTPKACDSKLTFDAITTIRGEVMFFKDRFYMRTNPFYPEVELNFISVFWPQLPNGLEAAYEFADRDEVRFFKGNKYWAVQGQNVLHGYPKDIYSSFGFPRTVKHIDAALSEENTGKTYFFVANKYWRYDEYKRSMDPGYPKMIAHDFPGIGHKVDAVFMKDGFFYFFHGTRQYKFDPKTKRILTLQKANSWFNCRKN
# [7] = target: 72 kDa type IV collagenase (Homo sapiens, UniProt P08253); assay: In vitro inhibitory activity against matrix metalloprotease -2 (gelatinase-A)
# Sequence of 72 kDa type IV collagenase (P08253 whole entry): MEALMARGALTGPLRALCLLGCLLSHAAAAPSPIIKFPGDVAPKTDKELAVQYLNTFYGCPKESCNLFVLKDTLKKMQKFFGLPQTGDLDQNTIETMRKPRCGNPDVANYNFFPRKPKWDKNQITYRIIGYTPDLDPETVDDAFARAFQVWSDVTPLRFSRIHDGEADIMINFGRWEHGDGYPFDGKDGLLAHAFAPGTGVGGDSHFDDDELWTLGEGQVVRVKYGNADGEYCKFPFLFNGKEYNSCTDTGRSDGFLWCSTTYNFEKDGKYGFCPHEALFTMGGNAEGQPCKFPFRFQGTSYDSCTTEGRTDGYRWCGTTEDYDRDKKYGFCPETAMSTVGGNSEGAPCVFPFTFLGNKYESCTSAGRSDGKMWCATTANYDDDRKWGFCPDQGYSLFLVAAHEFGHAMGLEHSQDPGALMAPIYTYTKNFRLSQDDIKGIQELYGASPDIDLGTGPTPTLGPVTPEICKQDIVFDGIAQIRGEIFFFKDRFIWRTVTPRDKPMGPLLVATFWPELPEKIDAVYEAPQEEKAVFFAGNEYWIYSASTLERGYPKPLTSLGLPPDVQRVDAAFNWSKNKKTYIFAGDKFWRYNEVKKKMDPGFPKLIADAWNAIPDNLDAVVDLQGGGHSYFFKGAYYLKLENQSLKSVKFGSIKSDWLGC
# Collagenase 3 [8] = target: T4, Collagenase 3 (Homo sapiens, UniProt P45452)
# Rattus norvegicus = organism: Rattus norvegicus; assay: Time over 100 ng/ml in fasted rats; details: in vivo
# Collagenase 3 [9] = target: T4, Collagenase 3; assay: In vitro inhibitory activity against human recombinant matrix metalloprotease-13 (collagenase-3)
# Stromelysin-1 [10] = target: T1, Stromelysin-1; assay: Inhibition of matrix metalloprotease-3 (stromelysin)
# Procedure, shortened: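 Human recombinant truncated MMP-3 (E. coli-expressed), 16 nM final, with fluorogenic substrate Mca-Pro-Leu-Gly-Leu-Dpa-Ala-Arg-NH₂ at 4 µM, 25 °C, in 50 mM Tris pH 7.5, 0.2 M NaCl, 5 mM CaCl₂, 0.02% Brij-35.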
# Collagenase 3 [11] = target: T4, Collagenase 3; remark: listed apart in the source
Structure (SMILES),Vd [1] [L/kg],clearance [2] [mL/min/kg],half-life [3] [h],bioavailability [4] [%],half-life [5] [h],IC50 (Stromelysin-1 [6]) [nM],IC50 (Matrilysin) [nM],IC50 (Interstitial collagenase) [nM],IC50 [7] [nM],IC50 (Collagenase 3 [8]) [nM],Time over 100ng/ml (Rattus norvegicus) [h],IC50 (Collagenase 3 [9]) [nM],IC50 (Stromelysin-1 [10]) [nM],IC50 (Collagenase 3 [11]) [nM]
CCCCOc1ccc(S(=O)(=O)N2C[C@@H](N3CCOCC3)C[C@@H]2C(=O)NO)cc1,0.408,30,0.4,6,1.7,5,5400,920,4,0.6,3.5,–,–,–
CCCCOc1ccc(S(=O)(=O)N2C[C@@H](N3CCS(=O)(=O)CC3)C[C@@H]2C(=O)NO)cc1,–,–,–,–,–,12,3400,> 1000,7,0.9,–,–,–,–
CCCOc1ccc(S(=O)(=O)N2C[C@@H](N3CCOCC3)C[C@@H]2C(=O)NO)cc1,–,–,–,–,–,7,16500,490,–,–,4.5,1,–,–
COCCOc1ccc(S(=O)(=O)N2C[C@@H](N3C(=O)CN(C)C3=O)C[C@@H]2C(=O)NO)cc1,–,–,–,–,–,26,9100,1800,1,4.4,0,–,–,–
C=CCN1CC(=O)N([C@H]2C[C@H](C(=O)NO)N(S(=O)(=O)c3ccc(OCCCC)cc3)C2)C1=O,–,–,–,–,–,7,1000,480,–,–,4,0.4,–,–
COc1ccc(S(=O)(=O)N2C[C@@H](N(Cc3cccnc3)S(C)(=O)=O)C[C@@H]2C(=O)NO)cc1,–,–,–,–,–,6,2700,74,2,–,0,1,–,–
CCCCOc1ccc(S(=O)(=O)N2C[C@@H](N3C(=O)NC(C)(C)C3=O)C[C@@H]2C(=O)NO)cc1,–,–,–,–,–,3,450,780,2,< 0.5,–,–,–,–
COc1ccc(S(=O)(=O)N2C[C@@H](NS(C)(=O)=O)C[C@@H]2C(=O)NO)cc1,–,–,–,–,–,42,2700,260,2,–,–,2,–,–
C=CCN1CC(=O)N([C@H]2C[C@H](C(=O)NO)N(S(=O)(=O)c3ccc(OCCOC)cc3)C2)C1=O,–,–,–,–,–,46,11000,2900,2,–,–,2,–,–
COc1ccc(S(=O)(=O)N2C[C@@H](N)C[C@@H]2C(=O)NO)cc1,–,–,–,–,–,23,4300,250,6,–,–,5,–,–
CCCCOc1ccc(S(=O)(=O)N2C[C@@H](N3C(=O)NC(SC)C3=O)C[C@@H]2C(=O)NO)cc1 (stereo not given in full),–,–,–,–,–,42,850,750,49,–,–,< 0.5,–,–
CCCCOc1ccc(S(=O)(=O)N2C[C@@H](N3C(=O)CN(C)C3=O)C[C@@H]2C(=O)NO)cc1,–,–,–,–,–,–,1600,–,–,–,0,–,2,–
CCCN(C(=O)[C@@H](O)CCc1ccccc1)[C@H]1C[C@H](C(=O)NO)N(S(=O)(=O)c2ccc(OC)cc2)C1,–,–,–,–,–,12,–,260,0.6,–,–,–,–,0.5
